# Compound activity (PubChem)
# CHRM4 PAM: potentiates acetylcholine response at human M4 receptor | P08173 | CHO-K1 hM4/Gqi5, Fluo-8 calcium fluorescence, ACh EC20; 0% = ACh EC20, 100% = maximal ACh | activation, % at 3 µM | 360,000 tested, 0.4% active | AID 624126;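 active means activation above its plate's cutoff, the mean activation of sample wells plus 3 SD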
# M5 PAM: CHRM5 positive allosteric modulation; 360,000 tested, 0.3% active; CHO-K1 hM5, Fluo-8 calcium, ACh EC20 PAM; 0% = ACh EC20, 100% = ACh EC100; activation, % at 3 µM; P08912; AID 624038;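 active means activation above the run cutoff, the mean activation of all test compounds plus 3 SD, cut at about 18% in these data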
# Target sequence (P08912 whole entry, looked up): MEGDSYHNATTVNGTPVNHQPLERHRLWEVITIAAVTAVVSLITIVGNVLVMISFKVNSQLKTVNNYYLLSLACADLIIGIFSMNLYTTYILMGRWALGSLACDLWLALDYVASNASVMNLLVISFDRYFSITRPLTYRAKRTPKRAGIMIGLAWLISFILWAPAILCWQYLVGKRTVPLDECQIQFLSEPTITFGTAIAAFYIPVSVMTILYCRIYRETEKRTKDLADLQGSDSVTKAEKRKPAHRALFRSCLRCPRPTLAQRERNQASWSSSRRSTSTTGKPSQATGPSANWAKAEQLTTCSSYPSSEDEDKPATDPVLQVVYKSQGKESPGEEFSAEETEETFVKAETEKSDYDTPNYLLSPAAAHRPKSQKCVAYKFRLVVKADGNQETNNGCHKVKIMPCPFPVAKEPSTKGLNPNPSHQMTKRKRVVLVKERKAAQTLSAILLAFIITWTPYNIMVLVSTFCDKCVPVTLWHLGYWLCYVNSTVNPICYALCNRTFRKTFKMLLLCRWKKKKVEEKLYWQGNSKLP
#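 Assay system: CHO-K1 hM5 cells. Also added: acetylcholine at EC20 concentration, added after compound. Dosing: 3 µM, single dose. Times: compound preincubation 140 s before EC20 acetylcholine addition. Signal: Fluo-8 calcium fluorescence. Measure: % activation relative to EC20 and EC100 ACh responses. Repeats: singlicate, one well per test compound.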
# M4 antag: antagonists of human muscarinic M4 receptor (CHRM4); AID 624125; CHO-hM4 cells, ACh EC80, Fluo-8 calcium fluorescence; P08173; inhibition, % at 3 µM; 360,000 tested, 0.73% active;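 active means inhibition above its plate's cutoff, the mean inhibition of sample wells plus 3 SD, cut at about 27% in these data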;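 further: 0% = acetylcholine EC80 with DMSO and 100% = DMSO without agonist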
# CHRM5 antagonist: CHRM5 antagonism in calcium assay; P08912; CHO-hM5 cells, Fluo-8 calcium fluorescence, ACh EC80; inhibition, % at 3 µM; 360,000 tested, 0.59% active; AID 624040;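 active means inhibition above a per-plate cutoff, the mean of that plate's test compounds plus 3 SD, cut at about 27% in these data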;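 further: 0% = acetylcholine EC80 with DMSO and 100% = DMSO without agonist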
# M5 ag: CHRM5 agonism in calcium assay; CHO-K1 hM5 cells, Fluo-8 calcium fluorescence; 0% DMSO wells, 100% maximal acetylcholine response; activation, % at 3 µM; 360,000 tested, 0.19% active; AID 624037;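 active means activation above the run's mean over test compounds plus 3 SD, cut at about 23% in these data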;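 further: signal is peak over basal fluorescence ratio across the kinetic read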
# CHRM4 agonist: CHRM4 agonism in calcium assay; 360,000 tested, 0.14% active; CHO-K1 hM4/Gqi5, Fluo-8 calcium fluorescence; vehicle 0%, full acetylcholine response 100%; activation, % at 3 µM; P08173;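 active means activation above the run mean over all test wells plus 3 SD, cut at about 32% in these data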;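 further: peak over basal fluorescence ratio per well then scaled between controls; 0% = DMSO wells and 100% = acetylcholine at EC100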
# An asterisk follows results filed as active. Most compounds without a hit are left out; they make up all but 1.9% or so of the library.
SMILES,CHRM4 PAM,M5 PAM,M4 antag,CHRM5 antagonist,M5 ag,CHRM4 agonist
COc1cccc(NC(=O)c2cc(Cl)nnc2Cl)c1,24*,8,-7,0,-5,4
CCOC(=O)[C@]12CCCC=C1N(Cc1ccc3c(c1)OCO3)C(=O)[C@H](CC(=O)N1CCCC1)C2,5,-3,-17,0,1,3
CCCNC(=O)C1(C)CCCN(Cc2csc3ccccc23)C1 (stereo unspecified),8,2,-8,-1,0,-1
O=C(C1CCCCC1)N1CCN=C1SCc1cccnc1,-2,-3,-5,0,1,1
O=C(O)Cc1ccc2ccc3ccccc3c2c1,6,19*,-12,-17,3,2
CN1CCN(NC(=O)c2ccc(Cl)cc2Cl)CC1,-4,-4,-1,5,-3,1
O=C(C=Cc1ccccc1)c1cccs1,1,2,5,5,1,0
O=C(Cn1c(=O)sc2ccccc21)Nc1ccc(O)cc1,24*,6,-14,-12,-1,2
Cc1cc(C)n(-c2ccc([N+](=O)[O-])cc2)n1,1,2,-25,-10,-8,0
COc1ccc(CCn2c(=O)[nH]c3cc(C(=O)NCCCN4CCOCC4)ccc3c2=O)cc1OC,-1,2,-7,6,3,1
Cc1ccc(NC(=O)CSc2nn(-c3ccccc3)c(=S)s2)cc1S(=O)(=O)N(C)C,-12,-17,23,30*,1,13
O=C(NCCc1ccc(Cl)cc1)C1CCCN(c2ncnc3c2nc2n3CCCCC2)C1 (stereo unspecified),0,-1,-9,-8,-3,2
Cc1ccc2c(c1)C(=O)C(=O)N2Cc1ccc(F)cc1,1,6,-2,14,21,2
CN1CCN(C(=S)NC(=O)c2ccc(Cl)cc2)CC1,23*,17,-16,-7,-4,1
CCOC(=O)C1CCCN(C(=S)Nc2cccc(Cl)c2C)C1 (stereo unspecified),0,-17,6,11,28*,2
Cc1cccc(N2C(=O)CN=C2Nc2nc(C)cc(C)n2)c1,18*,-7,-15,-1,-5,1
Nc1c(C(=O)NCc2ccc3c(c2)OCO3)nnn1Cc1ccc(Br)cc1,1,7,17,5,30*,30
COc1cc2cc(C)c(Br)c(OC)c2cc1OC,-2,4,9,13,-8,-3
COc1ccc(CNC2CCCc3ccccc32)cc1OC (stereo unspecified),5,-2,-17,-6,-3,2
N#C/C(=N\Nc1ccc(S(=O)(=O)N2CCCCCC2)cc1)C(N)=S,-7,-17,-5,30*,4,12
Cc1cccc(C)c1NC(=O)c1nc(S(=O)(=O)Cc2ccccc2)ncc1Cl,-6,2,14,3,-1,5
O=C(NCc1ccc(F)cc1)C1CCCN(S(=O)(=O)c2cccc3nonc23)C1 (stereo unspecified),7,20*,-13,-26,3,3
CCCc1c(C(=O)N/N=C(\C)CCc2ccccc2)nnn1-c1nonc1N,15*,-2,-26,-12,-3,2
CC(C)N(C(=O)C1CC(=O)OC12CCCCC2)C(C)C (stereo unspecified),21,10,30*,5,-1,1
CCOC(=O)c1cc2c(nc1N)CC(C)(CC)OC2 (stereo unspecified),17*,-4,0,2,2,1
